Here are results for 15 compounds from ChEMBL document CHEMBL5352427, “Isoquinolone derivatives as lysophosphatidic acid receptor 5 (LPA5) antagonists: Investigation of structure-activity relationships, ADME properties and analgesic effects” (Eur J Med Chem, 2022).

For data set [1], the target named is T1, Lysophosphatidic acid receptor 5 (Homo sapiens, UniProt Q9H1C0). Kind of data set: Antagonist activity at human LPA5 receptor expressed in RH7777 cells assessed as inhibition of EC80 concentration of hexadecyl LPA-induced calcium mobilization incubated for 15 mins by FLIPR method. Format: functional, cell-based. In general terms: A change in cytosolic calcium serves as a functional read-out for many receptors and channels.
T1 sequence (Q9H1C0 whole entry): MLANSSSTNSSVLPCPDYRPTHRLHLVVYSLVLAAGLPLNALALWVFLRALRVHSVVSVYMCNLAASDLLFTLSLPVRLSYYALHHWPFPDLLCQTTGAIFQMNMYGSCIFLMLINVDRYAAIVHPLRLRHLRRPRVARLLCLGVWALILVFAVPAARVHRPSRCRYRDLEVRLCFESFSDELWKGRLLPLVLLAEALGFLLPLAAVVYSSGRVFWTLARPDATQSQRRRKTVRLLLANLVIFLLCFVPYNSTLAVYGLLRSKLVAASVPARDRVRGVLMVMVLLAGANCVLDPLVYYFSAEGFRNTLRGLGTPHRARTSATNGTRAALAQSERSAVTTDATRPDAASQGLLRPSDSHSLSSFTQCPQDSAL

Data set [2] has as its target T1, Lysophosphatidic acid receptor 5. Kind of data set: Antagonist activity at human LPA5 receptor expressed in RH7777 cells assessed as inhibition of EC80 concentration of LPA-induced cAMP accumulation preincubated for 30 mins followed by Eu-cAMP tracer addition and measured after 1 hr by TR-FRET assay. The data set is classed as functional, cell-based. The method in brief: (§1)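 hLPA5-RH7777 cells, switched to 0.2% FBS medium 20 h prior, lifted with versene, 2,000 cells/well in HBSS/5 mM HEPES/0.1% BSA/0.5 mM IBMX pH 7.4. Compound dilutions with hexadecyl LPA 16:0 EC80 (300 nM) plus forskolin, 30 min room temperature; LANCE Ultra Eu-cAMP tracer/ULight-anti-cAMP 1 h; TR-FRET 665 nm converted to cAMP via standard curve. Three-parameter logistic IC50; ≥3 experiments in duplicate.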
On the technique in general: Changes in cAMP serve as a functional read-out for many G protein-coupled receptors.

The target is the same in data set [3]. The data set can be described thus: Antagonist activity at human LPA5 receptor expressed in RH7777 cells assessed as inhibition of EC80 concentration of LPA-induced cAMP accumulation preincubated for 30 mins followed by Eu-cAMP tracer addition and measured after 1 hr by TR-FRET assay relative to hexadecyl LPA. The data set is classed as functional, cell-based. To be noted: filed as antagonist. A digest of the protocol: as §1

For data set [4] the target is unchanged. Kind of data set: Agonist activity at human LPA5 receptor expressed in RH7777 cells assessed as calcium mobilization incubated for 15 mins by FLIPR method. The data set is classed as functional, cell-based. The method in brief: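 RH7777 cells stably expressing hLPA5, plated 20,000/well in 0.2% FBS medium 18–20 h, loaded 45 min at 37 °C with Calcium 5 dye in HBSS/20 mM HEPES/2.5 mM probenecid pH 7.4. […] Duplicates.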

Data set [5] shares this target. The data set can be described thus: Antagonist activity at human LPA5 receptor expressed in RH7777 cells assessed as inhibition of EC80 concentration of hexadecyl LPA-induced calcium mobilization incubated for 15 mins by FLIPR method relative to hexadecyl LPA. Format: functional, cell-based. To be noted: filed as antagonist.
The species named for data set [6] is Rattus norvegicus. The data set can be described thus: Antiallodynic activity against CFA-induced mechanical allodynia Sprague-Dawley rat model assessed as reduction paw threshold pain measured after 2 hrs. Format: functional, organism-based. To be noted: dose 32.0 mg/kg. The method in brief: (§2)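 Adult male Sprague-Dawley rats (230–280 g, n=6/group); 0.1 ml CFA injected into right hind paw. Compounds i.p. (1–2 ml/kg) in 20% DMSO/10% emulphor/saline; AS2717638 in 30% propylene glycol vehicle. Mechanical paw withdrawal threshold (cut-off 26 g) measured every 30 min after single dose; two-way ANOVA, mean ± SEM.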

The subject of data set [7] is Rattus norvegicus. Kind of data set: Antinociceptive activity in CCI surgery-neuropathic pain induced Sprague-Dawley rat model assessed as reduction in paw threshold pain measured at 32 mg/kg, ip. Format: functional, organism-based. Particulars: time 2.0 hrs, TDE = time-dependent effect. A digest of the protocol:
(§3)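 Male Sprague-Dawley rats (n=6), ketamine/xylazine anesthesia; four chromic gut ligatures ~1 mm apart around the right sciatic nerve. Drugs i.p. in DMSO/emulphor/saline (AS2717638 in propylene glycol vehicle), single or cumulative dosing with paw withdrawal threshold (cut-off 26 g) measured every 30 min.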

In data set [8] the test system is Rattus norvegicus. The data set can be described thus: Antiallodynic activity against CFA-induced Sprague-Dawley rat inflammatory pain model assessed as reduction in paw withdrawal threshold at 32 mg/kg measured after 2 hrs. The data set is classed as functional, organism-based. The method in brief:
as §2

The species named for another data set is Homo sapiens. Kind of data set: Selectivity ratio of IC50 for antagonist activity at human LPA5 receptor expressed in RH7777 cells assessed as inhibition of LPA-induced cAMP accumulation to IC50 for antagonist activity at human LPA5 receptor expressed in RH7777 cells assessed as inhibition of LPA-induced calcium mobilization. The data set is classed as cell-based.

Data set [9] has as its system Rattus norvegicus. The data set can be described thus: Antiallodynic activity against CFA-induced mechanical allodynia Sprague-Dawley rat model assessed as reduction paw threshold pain measured at 32 mg/kg, ip. Format: functional, organism-based. Particulars: time 2.0 hrs, TDE = time-dependent effect. A digest of the protocol: as §2
The species named for data set [10] is Rattus norvegicus. Kind of data set: Antinociceptive activity in CCI surgery-neuropathic pain induced Sprague-Dawley rat model assessed as reduction in paw threshold pain measured after 2 hrs. The data set is classed as functional, organism-based. To be noted: dose 32.0 mg/kg. A digest of the protocol:
as §3

Data set [11] in a line: Apparent permeability across apical to basolateral side in MDCK-MDR1 cells incubated for 90 mins by LC-MS/MS analysis. The data set is classed as ADME, cell-based, Canis lupus familiaris. To be noted: dog, mdck-mdr1, 1.5 h. The method in brief:
(§4)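 MDCK-MDR1 cells (passage 5) grown 3 days on Transwell polycarbonate inserts; transport buffer HBSS/10 mM HEPES/0.25% BSA pH 7.4, 30 min preincubation 37 °C with TEER check. 10 μM test article added apical (A-to-B) or basolateral (B-to-A); receiver sampled at 30, 60, 90 min, LC-MS/MS. Papp = (dQ/dt)/(A·Ci); efflux ratio B-to-A/A-to-B. Atenolol, propranolol, digoxin references.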

The target of data set [12] is Lysophosphatidic acid receptor 1 (Homo sapiens) (UniProt Q92633). The data set can be described thus: Antagonist activity at human LPA1 receptor expressed in CHO cells assessed as inhibition of LPA-induced calcium mobilization at 10 uM incubated for 15 mins by FLIPR analysis relative to control. The data set is classed as functional, cell-based. A digest of the protocol: (§5)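 Calcium mobilization in CHO cells overexpressing LPA1, LPA2 or LPA3, run by a contract lab under its own protocols; compounds tested at single 10 μM.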
Chain of Lysophosphatidic acid receptor 1 (Homo sapiens) (Q92633 whole entry): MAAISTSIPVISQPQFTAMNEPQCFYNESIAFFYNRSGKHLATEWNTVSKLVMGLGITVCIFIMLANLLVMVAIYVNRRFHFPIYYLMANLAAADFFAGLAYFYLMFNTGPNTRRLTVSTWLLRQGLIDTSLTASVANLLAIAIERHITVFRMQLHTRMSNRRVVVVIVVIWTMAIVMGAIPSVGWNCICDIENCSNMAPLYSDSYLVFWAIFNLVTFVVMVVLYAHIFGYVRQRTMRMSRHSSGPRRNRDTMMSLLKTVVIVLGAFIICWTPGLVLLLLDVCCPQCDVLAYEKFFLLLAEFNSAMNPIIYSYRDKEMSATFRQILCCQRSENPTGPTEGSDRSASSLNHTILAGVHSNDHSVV

Data set [13] relates to Rattus norvegicus. Kind of data set: Antiallodynic activity against CFA-induced Sprague-Dawley rat inflammatory pain model assessed as reduction in paw withdrawal threshold at 17.8 mg/kg measured after 5 hrs. Format: functional, organism-based. The method in brief: as §2
Data set [14] can be described thus: Substrate activity at P-glycoprotein (unknown origin) in MDCK-MDR1 cells assessed as efflux ratio of apparent permeability across basolateral to apical over apical to basolateral side measured after 90 mins by LC-MS/MS analysis. Format: ADME, cell-based, Canis lupus familiaris. To be noted: dog, mdck-mdr1, 1.5 h. A digest of the protocol: as §4
Data set [15] has as its target Lysophosphatidic acid receptor 2 (Homo sapiens) (UniProt Q9HBW0). The data set can be described thus: Antagonist activity at human LPA2 receptor expressed in CHO cells assessed as inhibition of LPA-induced calcium mobilization at 10 uM incubated for 15 mins by FLIPR analysis relative to control. Format: functional, cell-based. A digest of the protocol: as §5
The target in data set [16] is T2, Lysophosphatidic acid receptor 3 (Homo sapiens) (UniProt Q9UBY5).
T2 sequence (whole entry): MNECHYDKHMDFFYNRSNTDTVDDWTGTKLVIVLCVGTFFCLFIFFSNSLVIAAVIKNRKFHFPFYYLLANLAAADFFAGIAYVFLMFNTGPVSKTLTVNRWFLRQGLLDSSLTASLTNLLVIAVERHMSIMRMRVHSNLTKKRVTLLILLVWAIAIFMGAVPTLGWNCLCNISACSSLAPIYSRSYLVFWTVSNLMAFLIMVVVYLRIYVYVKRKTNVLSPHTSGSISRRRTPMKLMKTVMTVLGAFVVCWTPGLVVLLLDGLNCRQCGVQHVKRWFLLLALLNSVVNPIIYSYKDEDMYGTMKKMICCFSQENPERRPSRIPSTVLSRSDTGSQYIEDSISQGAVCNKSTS
The data set can be described thus: Antagonist activity at human LPA3 receptor expressed in CHO cells assessed as inhibition of LPA-induced calcium mobilization at 10 uM incubated for 15 mins by FLIPR analysis relative to control. Format: functional, cell-based. The method in brief:
as §5

Data set [17] is described as follows: Aqueous solubility of compound at pH 7.4. Format: physicochemical. To be noted: aqueous medium. A digest of the protocol:
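Kinetic solubility: 20 mM DMSO stock diluted into PBS (1 mM KH2PO4, 3 mM Na2HPO4, 155 mM NaCl) to a target of 400 μM; triplicates quantified by LC-MS/MS against matrix-matched standards.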

Data set [18] concerns the target Lysophosphatidic acid receptor 4 (Homo sapiens) (UniProt Q99677). Kind of data set: Antagonist activity at human LPA4 receptor expressed in CHO cells assessed as inhibition of LPA-induced calcium accumulation preincubated for 30 mins followed by Eu-cAMP tracer addition and measured after 1 hr by TR-FRET assay relative to hexadecyl LPA. Format: functional, cell-based. For orientation: In TR-FRET formats the signal depends on donor and acceptor labels being close together.

Molecules are shown by their SMILES. In brackets after ≈: the same amount, converted by molar mass. Activity calls are given as the source filed them.

Chain of Lysophosphatidic acid receptor 4 (Homo sapiens) (Q99677 whole entry): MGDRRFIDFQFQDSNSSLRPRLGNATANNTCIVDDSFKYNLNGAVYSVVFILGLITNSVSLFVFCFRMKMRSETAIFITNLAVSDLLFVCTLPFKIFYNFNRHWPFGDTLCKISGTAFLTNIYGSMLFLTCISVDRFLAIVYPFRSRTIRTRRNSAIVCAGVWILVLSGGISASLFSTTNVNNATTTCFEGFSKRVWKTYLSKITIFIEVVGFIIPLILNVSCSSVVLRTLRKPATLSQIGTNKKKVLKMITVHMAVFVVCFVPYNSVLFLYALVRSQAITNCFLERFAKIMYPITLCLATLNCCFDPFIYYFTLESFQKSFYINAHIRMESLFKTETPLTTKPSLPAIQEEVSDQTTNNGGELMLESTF
Chain of Lysophosphatidic acid receptor 2 (Homo sapiens) (Q9HBW0 whole entry): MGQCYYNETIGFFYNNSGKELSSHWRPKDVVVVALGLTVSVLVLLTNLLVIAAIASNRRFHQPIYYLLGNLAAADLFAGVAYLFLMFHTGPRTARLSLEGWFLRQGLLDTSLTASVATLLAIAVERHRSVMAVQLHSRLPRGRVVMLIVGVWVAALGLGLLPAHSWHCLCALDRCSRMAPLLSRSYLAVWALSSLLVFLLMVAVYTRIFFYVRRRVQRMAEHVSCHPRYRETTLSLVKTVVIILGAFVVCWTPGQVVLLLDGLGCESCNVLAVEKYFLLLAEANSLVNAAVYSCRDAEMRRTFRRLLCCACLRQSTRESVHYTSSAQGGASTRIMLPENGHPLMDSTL

A word on the EC50: it is the concentration giving half of the maximal effect. As to `CCCCCCCCCCCCCCCCOC[C@@H](O)COP(=O)(O)O`, the EC50 was 15 nM in data set [1] and 95 nM in data set [2].
By IC50 is commonly meant the concentration that gives 50% inhibition. Usually inhibition stands for the relative decrease from the control value, in per cent. With `COc1cc2c(C(=O)N3CCCCC3)cn(-c3ccc4occ(C)c4c3)c(=O)c2cc1OC`, the half-maximal inhibitory concentration (IC50) in data set [1] stood at 48 nM; in data set [2] it was 190 nM. Further, the inhibition came to 88% in data set [3] and 105% in [5]. The outcome in data set [4] was inactive.
On the same counts, the results for `COc1cc2c(C(=O)N3CCCCC3)cn(-c3ccc4ccn(C)c4c3)c(=O)c2cc1OC` are 64 nM, 460 nM, 109%, 104% and “inactive”.
For the compound `C#CC1CCN(C(=O)c2cn(-c3cccc(N(C)C)c3)c(=O)c3cc(OC)c(OC)cc23)CC1`, the IC50 in data set [1] stood at 46 nM. Also, the inhibition in [3] turned out to be 101%; in data set [5], 105%. The outcome in [4] was inactive.
As to `COc1cc2c(C(=O)N3CCC(F)CC3)cn(-c3cccc(N(C)C)c3)c(=O)c2cc1OC`, the figures for the IC50 in data set [1] and in data set [2] were 79 nM and 950 nM, respectively. The inhibition was 94% in data set [3] and 102% in [5]. For the same compound, in data set [4], the outcome was inactive.
For `COc1cc2c(C(=O)N3CCC(F)CC3)cn(-c3ccc4occ(C)c4c3)c(=O)c2cc1OC`, in that order: 144 nM, 203 nM, 100%, 102% and “inactive”.
On the same counts, the results for `COc1cc2c(C(=O)N3CCCCC3)cn(-c3cccc(N(C)C)c3)c(=O)c2cc1OC` are 87 nM, 790 nM, 89%, 104% and “inactive”.
On to `COc1cc2c(C(=O)N3CCCCC3)cn(-c3noc4ccc(C)cc34)c(=O)c2cc1OC`, for which the IC50 was determined as 36 nM in data set [1] and 210 nM in data set [2]. The Activity entry is “Dose-Dependent Effect” in the data set filed under Rattus norvegicus [6], “Tde” in the data set on Rattus norvegicus [7], “Tde” in the data set with Rattus norvegicus [9] and “Dose-Dependent Effect” in the data set filed under Rattus norvegicus [10]. Further, the inhibition stood at 102% in data set [3] and 108% in [5]. Also, in the data set with Rattus norvegicus [8], the result was Active. Also, in the data set filed under Homo sapiens, the Ratio IC50 was 5.8.
In the case of `COc1cc2c(C(=O)N3CCC(C#N)CC3)cn(-c3cccc(N(C)C)c3)c(=O)c2cc1OC`, in data set [1], the IC50 was determined as 102 nM. In addition, the inhibition in [3] was 92%; in data set [5], 89%. For the same compound, the outcome in [4] was inactive.
Take `CCN1CCc2ccc(-n3cc(C(=O)N4CCC(F)CC4)c4cc(OC)c(OC)cc4c3=O)cc21`: the IC50 worked out at 58 nM in data set [1] and 570 nM in data set [2]. For the same compound, the inhibition in data set [3] came out at 94%; in data set [5], 104%.
A word on the kinetic solubility: it is solubility judged after dilution from a stock solution rather than from solid. With `COc1cc2c(C(=O)N3CCC(F)CC3)cn(-c3ccc4scc(C)c4c3)c(=O)c2cc1OC`, the IC50 in data set [1] stood at 69 nM; in [2] it was 340 nM. Also, the inhibition in [3] was 104%; in data set [5] it was 107%; in data set [12] it was less than 50%; in data set [15], less than 50%; in [16], less than 50%; in [18], less than 50%. In addition, in data set [11], the Papp is 22.2 10^-6 cm/s. Further, the result in data set [4] was inactive. In the data set with Rattus norvegicus [13], the outcome was Active. Moreover, the Ratio in data set [14] came out at 1.4. Besides, the kinetic solubility in [17] worked out at 96.4 µM (≈ 46.3 µg/mL).
Turning to `COc1cc2c(C(=O)N3CCC(F)CC3)cn(-c3cccc(C(C)C)c3)c(=O)c2cc1OC`, the results for the IC50 in data set [1] and in [2] were 200 nM and 394 nM, respectively. Moreover, the inhibition in [3] came to 98%; in data set [5] it was 103%. Moreover, the outcome in [4] was inactive.
As to `COc1ccc2c(C(=O)N3CCC(F)CC3)cn(-c3cccc(N(C)C)c3)c(=O)c2c1`, in data set [1], the half-maximal inhibitory concentration (IC50) is 1060 nM. Also, the outcome in data set [4] was inactive. Also, the inhibition in data set [5] came to 96%.
On the same counts, the results for `COc1cc2c(C(=O)N3CCCC(C)C3)cn(-c3cccc(N(C)C)c3)c(=O)c2cc1OC` (racemic) are 260 nM, “inactive” and 104%.
For `COc1cc2c(C(=O)N3CCCCC3)cn(-c3ccc4occc4c3)c(=O)c2cc1OC`, in that order: 1100 nM, “inactive” and 93%.
